The results in this text go back to ChEMBL document CHEMBL3352149, “Promiscuity and selectivity in covalent enzyme inhibition: a systematic study of electrophilic fragments” (J Med Chem, 2014).

A value given as a limit tells only on which side of the number the result lay.

In assay [1] the test system is Escherichia coli. Nature of the assay: Inhibition of wild-type Escherichia coli MurB compound preincubated for 10 mins before substrate addition at 25 uM measured after 15 mins by LC-MS method. Put shortly: (§1)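 E. coli wild-type enzyme (4 nM) was preincubated with 25 μM compound for 10 min at 37 °C. Enzymatically generated nucleotide-sugar substrate (~200 μM) plus ATP (~200 μM), or NADPH 200 μM for MurB, was added for 10 min. Reactions were started with amino-acid cosubstrate (MurC–F) or EP-UNAG (MurB), run 15 min at 37 °C, and quenched with formic acid. Product was measured by negative-ESI LC-MS EIC peak area. MgCl2: MurC 10, MurD/E 2, MurF 5 mM; MurB had 5 mM KCl. All in 50 mM NH4HCO3, 0.07% BSA, 1% DMSO; triplicate.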

The subject of assay [2] is Escherichia coli. Kind of assay: Induction of covalent MetAP enzyme adduct formation at 300 uM after 1 hr by ESI-MS analysis. Put shortly: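 E. coli MetAP (25 μM) was incubated with 300 μM compound for 60 min at 37 °C in 50 mM NH4HCO3, pH 7.9, with 200 μM CoCl2. Untreated enzyme served as control. Samples were spin-desalted on Sephadex G-25 and analysed by flow-injection ESI-MS in positive mode (isocratic water/acetonitrile 95/5 with 0.1% formic acid), looking for covalent adducts.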

Assay [3] can be described thus: GSH reactivity of the compound assessed as half life by RP-HPLC analysis.
Assay [4] in a line: GSH reactivity of the compound assessed as adducts formation by RP-HPLC analysis. An outline of the steps: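 Fresh aqueous glutathione (10 mM solution) was added to 50 mM Tris-maleate buffer, pH 7.5. The reaction was started with compound from 10 mM DMSO stock (final 250 μM). Mixtures were followed by reversed-phase HPLC on an ODS column with a gradient to 100% B; rate constants are given in l·mol⁻¹·s⁻¹.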

The test system of assay [5] is Escherichia coli. Kind of assay: Inhibition of wild-type Escherichia coli MurF compound preincubated for 10 mins before substrate addition at 25 uM measured after 15 mins by LC-MS method. An outline of the steps:
as §1

For assay [6], the system named is Escherichia coli. Kind of assay: Induction of covalent MurB enzyme adduct formation preincubated with UNAG substrate for 10 mins compound treated at 300 uM after 1 hr by ESI-MS analysis.
The subject of assay [7] is Escherichia coli. Nature of the assay: Inhibition of Escherichia coli MetAP at 25 uM after 20 mins by HPLC analysis. An outline of the steps:
(§2)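 Endpoint assay. Enzyme (50 nM) was preincubated with 25 μM compound for 20 min at 37 °C in 50 mM Tris pH 7.5, 100 mM NaCl, 100 μM CoCl2, 0.075% BSA. MGMM substrate (400 μM) was then added for 15 min (human MetAP-1) or 20 min (E. coli MetAP). Reactions were stopped with TFA. GMM product was quantified by RP-HPLC, UV 214 nm. Triplicate.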

Assay [8] has as its system Escherichia coli. Kind of assay: Inhibition of wild-type Escherichia coli MurD compound preincubated for 10 mins before substrate addition at 25 uM measured after 15 mins by LC-MS method. Put shortly: as §1
In another assay the test system is HeLa. Nature of the assay: Cytotoxicity against human HeLa cells assessed as reduction in cell viability after 24 hrs by CellTiter-Blue assay. The class given is cell-based. Put shortly: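 HeLa cells seeded in triplicate at 5×10^3 cells/well and grown 24 h at 37 °C/5% CO2. Compounds at varying concentrations were added as a 2x stock in phenol-red-free DMEM with FBS, penicillin/streptomycin, sodium pyruvate and L-glutamine, then left 24 h. Medium was replaced with CellTiter-Blue medium for 3 h. A570/A610 was read after background subtraction, as % of untreated controls; EC50 derived.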
(The colour change of resazurin is a common sign of viable cells or microbes.)

Assay [9] relates to Escherichia coli. Nature of the assay: Inhibition of wild-type Escherichia coli MurE compound preincubated for 10 mins before substrate addition at 25 uM measured after 15 mins by LC-MS method. An outline of the steps: as §1
Assay [10] deals with Genome polyprotein (West Nile virus) (UniProt P06935). Nature of the assay: Inhibition of West Nile virus NS2B-NS3 protease at 50 uM.
Chain of Genome polyprotein (West Nile virus) (P06935 whole entry): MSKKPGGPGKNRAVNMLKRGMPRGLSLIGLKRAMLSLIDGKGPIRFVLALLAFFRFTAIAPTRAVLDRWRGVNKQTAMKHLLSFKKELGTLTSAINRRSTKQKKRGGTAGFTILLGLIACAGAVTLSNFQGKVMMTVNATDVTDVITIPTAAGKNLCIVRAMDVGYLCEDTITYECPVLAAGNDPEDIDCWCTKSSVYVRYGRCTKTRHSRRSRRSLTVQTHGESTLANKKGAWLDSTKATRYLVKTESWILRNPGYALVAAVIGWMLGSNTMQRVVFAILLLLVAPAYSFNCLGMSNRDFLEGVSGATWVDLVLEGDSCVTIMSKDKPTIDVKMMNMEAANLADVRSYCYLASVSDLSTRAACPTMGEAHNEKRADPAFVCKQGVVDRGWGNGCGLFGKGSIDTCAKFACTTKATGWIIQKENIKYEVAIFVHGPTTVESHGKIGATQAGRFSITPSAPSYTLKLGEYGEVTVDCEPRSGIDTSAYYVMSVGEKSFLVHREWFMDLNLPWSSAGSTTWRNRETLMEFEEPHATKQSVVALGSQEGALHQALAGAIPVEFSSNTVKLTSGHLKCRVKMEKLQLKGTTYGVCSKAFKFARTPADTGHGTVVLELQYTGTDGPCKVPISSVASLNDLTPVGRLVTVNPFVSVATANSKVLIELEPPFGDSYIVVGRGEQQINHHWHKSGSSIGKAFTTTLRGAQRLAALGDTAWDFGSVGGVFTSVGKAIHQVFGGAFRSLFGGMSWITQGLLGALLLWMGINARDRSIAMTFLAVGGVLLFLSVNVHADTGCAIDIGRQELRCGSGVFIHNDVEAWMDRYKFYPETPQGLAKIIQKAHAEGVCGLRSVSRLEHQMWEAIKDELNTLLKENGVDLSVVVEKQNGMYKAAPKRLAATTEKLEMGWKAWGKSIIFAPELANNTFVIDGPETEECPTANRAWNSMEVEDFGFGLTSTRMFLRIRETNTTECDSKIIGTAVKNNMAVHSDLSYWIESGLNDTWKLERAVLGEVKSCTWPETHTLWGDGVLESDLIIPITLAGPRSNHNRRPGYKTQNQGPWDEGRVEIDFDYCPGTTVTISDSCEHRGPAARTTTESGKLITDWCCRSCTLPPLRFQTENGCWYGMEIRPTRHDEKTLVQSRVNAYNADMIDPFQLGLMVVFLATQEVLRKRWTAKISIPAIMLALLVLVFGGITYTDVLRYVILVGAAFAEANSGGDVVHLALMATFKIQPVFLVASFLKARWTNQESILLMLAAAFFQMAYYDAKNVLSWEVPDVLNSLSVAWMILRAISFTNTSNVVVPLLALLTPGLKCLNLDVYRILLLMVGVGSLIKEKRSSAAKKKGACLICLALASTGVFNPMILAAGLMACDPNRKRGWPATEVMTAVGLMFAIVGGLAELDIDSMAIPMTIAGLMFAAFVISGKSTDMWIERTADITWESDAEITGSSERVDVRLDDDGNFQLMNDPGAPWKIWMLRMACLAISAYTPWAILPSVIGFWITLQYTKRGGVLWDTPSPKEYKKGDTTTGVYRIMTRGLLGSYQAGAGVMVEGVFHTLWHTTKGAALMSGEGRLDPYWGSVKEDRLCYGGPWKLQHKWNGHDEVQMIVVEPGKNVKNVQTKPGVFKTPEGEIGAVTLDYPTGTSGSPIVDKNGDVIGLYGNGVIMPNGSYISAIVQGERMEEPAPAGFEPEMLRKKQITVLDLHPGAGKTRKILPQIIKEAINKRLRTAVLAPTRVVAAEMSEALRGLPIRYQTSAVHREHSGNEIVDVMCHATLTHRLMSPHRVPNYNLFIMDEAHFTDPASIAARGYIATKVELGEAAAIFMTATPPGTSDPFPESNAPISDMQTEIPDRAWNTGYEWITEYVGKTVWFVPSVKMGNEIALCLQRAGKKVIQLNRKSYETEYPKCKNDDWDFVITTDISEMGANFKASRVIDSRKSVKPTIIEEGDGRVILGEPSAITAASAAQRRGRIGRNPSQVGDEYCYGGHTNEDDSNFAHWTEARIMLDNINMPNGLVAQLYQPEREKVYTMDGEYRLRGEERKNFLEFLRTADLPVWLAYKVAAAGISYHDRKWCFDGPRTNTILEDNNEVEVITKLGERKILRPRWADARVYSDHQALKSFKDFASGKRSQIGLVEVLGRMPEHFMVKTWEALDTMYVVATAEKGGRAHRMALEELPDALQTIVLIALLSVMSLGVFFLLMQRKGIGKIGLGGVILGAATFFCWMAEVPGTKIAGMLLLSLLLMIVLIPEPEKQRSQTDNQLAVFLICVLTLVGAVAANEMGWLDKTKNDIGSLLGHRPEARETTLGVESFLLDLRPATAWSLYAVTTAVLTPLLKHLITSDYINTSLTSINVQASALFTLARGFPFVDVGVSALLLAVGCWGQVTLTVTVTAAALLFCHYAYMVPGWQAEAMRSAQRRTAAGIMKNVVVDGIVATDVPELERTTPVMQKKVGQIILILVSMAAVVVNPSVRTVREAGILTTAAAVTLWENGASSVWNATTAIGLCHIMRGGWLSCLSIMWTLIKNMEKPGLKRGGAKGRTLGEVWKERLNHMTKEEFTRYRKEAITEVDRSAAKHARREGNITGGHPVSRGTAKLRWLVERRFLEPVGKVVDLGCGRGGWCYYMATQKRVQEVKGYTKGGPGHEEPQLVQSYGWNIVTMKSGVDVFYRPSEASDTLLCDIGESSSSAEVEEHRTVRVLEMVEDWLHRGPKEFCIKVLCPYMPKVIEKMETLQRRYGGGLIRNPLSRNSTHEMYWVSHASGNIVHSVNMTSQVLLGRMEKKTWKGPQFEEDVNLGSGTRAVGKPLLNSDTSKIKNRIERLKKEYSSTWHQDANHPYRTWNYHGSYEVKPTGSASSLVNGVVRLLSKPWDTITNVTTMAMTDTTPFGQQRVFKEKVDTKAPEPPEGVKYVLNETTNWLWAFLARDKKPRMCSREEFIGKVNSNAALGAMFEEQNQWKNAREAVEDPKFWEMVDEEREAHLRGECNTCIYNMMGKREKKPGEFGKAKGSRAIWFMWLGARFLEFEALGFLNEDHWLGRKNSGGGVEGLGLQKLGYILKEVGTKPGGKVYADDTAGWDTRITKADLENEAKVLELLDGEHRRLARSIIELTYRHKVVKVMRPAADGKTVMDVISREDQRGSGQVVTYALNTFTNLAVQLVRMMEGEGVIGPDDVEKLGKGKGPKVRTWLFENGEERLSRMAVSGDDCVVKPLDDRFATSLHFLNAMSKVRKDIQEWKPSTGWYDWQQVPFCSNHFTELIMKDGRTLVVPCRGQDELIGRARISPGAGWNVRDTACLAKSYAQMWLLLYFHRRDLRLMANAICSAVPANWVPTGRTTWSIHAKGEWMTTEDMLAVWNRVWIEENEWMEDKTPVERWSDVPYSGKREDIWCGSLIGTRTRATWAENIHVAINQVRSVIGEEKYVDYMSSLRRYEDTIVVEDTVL
The next assay deals with Prothrombin (Bos taurus) (UniProt P00735). Nature of the assay: Inhibition of Bovine thrombin using Boc-Val-Pro-Arg-AMC as substrate compound preincubated at 25 uM for 15 mins by fluorescence assay. An outline of the steps: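 Bovine thrombin (final 10 nM) was preincubated 15 min with 25 μM compound in 50 mM Tris-HCl pH 7.5, 150 mM NaCl, 0.05% Tween 20. The reaction was started with Boc-Val-Pro-Arg-AMC (50 μM final). Fluorescence (ex 355/em 460 nm) was monitored continuously for 10 min; activity taken as slope (RFU/s). Triplicate.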

The target of assay [11] is Genome polyprotein (dengue virus type 2) (UniProt P12823). Nature of the assay: Inhibition of Dengue virus serotype 2 NS2B-NS3 protease at 50 uM.
In assay [12] the test system is Escherichia coli. Nature of the assay: Inhibition of wild-type Escherichia coli MurA compound preincubated for 10 mins before substrate addition at 25 uM measured after 15 mins by LC-MS method.
For assay [13], the system named is Escherichia coli. Nature of the assay: Induction of covalent MurE enzyme adduct formation preincubated with UNAG substrate for 10 mins compound treated at 300 uM after 1 hr by ESI-MS analysis.
The test system of assay [14] is Escherichia coli. Nature of the assay: Inhibition of wild-type Escherichia coli MurC compound preincubated for 10 mins before substrate addition at 25 uM measured after 15 mins by LC-MS method. Put shortly: as §1
In assay [15] the target is Methionine aminopeptidase 1 (Homo sapiens) (UniProt P53582). Kind of assay: Inhibition of human MetAP at 25 uM after 20 mins by HPLC analysis. An outline of the steps:
as §2

For the molecule `O=C(Nc1ccc([N+](=O)[O-])cc1)C1CC(Br)=NO1` (configuration not stated), the inhibition (as a rule, the relative decrease from the control value, in per cent) with Escherichia coli [1] is < 15%; in the assay with Escherichia coli [5], < 15%; with Escherichia coli [7] it was 28%; in the assay on Escherichia coli [8], < 15%; in the assay with Escherichia coli [9] it was 44%; in assay [10] it was < 15%. Moreover, the inhibition (against Prothrombin (Bos taurus); in assay [11]; in the assay with Escherichia coli [12]; with Escherichia coli [14]; in assay [15]) was < 15% throughout. Besides, the Activity (in the assay on Escherichia coli [2]; in assay [4]; in the assay on Escherichia coli [6]; with Escherichia coli [13]) was < 0.1 L/mol/s throughout. In assay [3], the T1/2 was > 200 h. Further, the EC50 (usually the concentration giving half of the maximal effect) in the assay on HeLa was determined as 73.4 µM.
